Laboratory results reported in ChEMBL document CHEMBL1799919, “Design, synthesis, biological evaluation, and structure-activity relationships of substituted phenyl 4-(2-oxoimidazolidin-1-yl)benzenesulfonates as new tubulin inhibitors mimicking combretastatin A-4” (J Med Chem, 2011).
The source made the active and inactive calls. The calls are words filed in the database; no cut-off is given here.

How the values were obtained:
[1] = system: HT-29; experiment: Antiproliferative activity against human HT-29 cells after 48 hrs by sulforhodamine B assay; assay type: functional, cell-based; details: HT-29, 48 h
[2] = system: M21; experiment: Disruption of cytoskeleton microtubule structure of human M21 cells at 5 times IC50 after 16 hrs by indirect immunofluorescence assay; assay type: functional, cell-based
In short: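 Fixed in 3.7% formaldehyde, permeabilized with saponin, and stained with anti-β-tubulin (TUB 2.1), Alexa-488 secondary and DAPI. Microtubule structure scored by fluorescence microscopy.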

[3] = system: M21; experiment: Cell cycle arrest in human M21 cells assessed as accumulation at S phase at 5 times IC50 after 24 hrs using propidium iodide staining by flow cytometric analysis (reference value: 30%); assay type: functional
[4] = system: M21; experiment: Antiproliferative activity against human M21 cells after 48 hrs by sulforhodamine B assay; assay type: functional, cell-based; details: M21, 48 h
[5] = system: MCF7; experiment: Antiproliferative activity against human MCF7 cells after 48 hrs by sulforhodamine B assay; assay type: functional, cell-based; details: MCF7, 48 h
[6] = system: M21; experiment: Cell cycle arrest in human M21 cells assessed as accumulation at G2/M phase at 5 times IC50 after 24 hrs using propidium iodide staining by flow cytometric analysis (reference value: 9%); assay type: functional
[7] = system: M21; experiment: Cell cycle arrest in human M21 cells assessed as accumulation at G0/G1 phase at 5 times IC50 after 24 hrs using propidium iodide staining by flow cytometric analysis (reference value: 61%); assay type: functional
[8] = system: MDA-MB-231; experiment: Displacement of N,N'-ethylenebis(iodoacetamide) from colchicine-binding site of beta-tubulin in human MDA-MB-231 cells at 1000 times IC50 preincubated for after 2 hrs before N,N'-ethylenebis(iodoacetamide) addition measured after 1.5 hrs by chemiluminescence assay; assay type: cell-based
In short: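 EBI (100 μM final) added for 1.5 h at 37 °C; controls received 0.5% DMSO. Lysates (20 μg protein) run on 10% SDS-PAGE and blotted with anti-β-tubulin (TUB 2.1). β-tubulin–EBI adduct band detected by ECL.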

IC50 [1]	IC50 [5]	SMILES	Activity [2]	Activity [3]	IC50 [4]	Activity [6]	Activity [7]	inhibition [8]
0.066 µM	0.073 µM	O=C1NCCN1c1ccc(S(=O)(=O)Oc2ccccc2Cl)cc1	Active	15%	0.045 µM	83%	2%	Active
0.067 µM	0.088 µM	COc1ccc(OS(=O)(=O)c2ccc(N3CCNC3=O)cc2)cc1OC	Active	19%	0.045 µM	80%	1%	Active
0.034 µM	0.049 µM	Cc1cc(OS(=O)(=O)c2ccc(N3CCNC3=O)cc2)cc(C)c1C	Active	0%	0.015 µM	99%	0%	Active
0.051 µM	0.05 µM	Cc1ccc(OS(=O)(=O)c2ccc(N3CCNC3=O)cc2)c(C)c1	Active	0%	0.039 µM	100%	0%	Active
0.12 µM	0.15 µM	Cc1ccc(OS(=O)(=O)c2ccc(N3CCNC3=O)cc2)cc1	Active	13%	0.093 µM	55%	32%	inactive
0.087 µM	0.088 µM	O=C1NCCN1c1ccc(S(=O)(=O)Oc2ccc(Cl)cc2)cc1	Active	0%	0.058 µM	100%	0%	Active
0.03 µM	0.03 µM	O=C1NCCN1c1ccc(S(=O)(=O)Oc2cc(Cl)c(Cl)cc2Cl)cc1	Active	0%	0.031 µM	99%	1%	Active
0.061 µM	0.087 µM	CCc1ccccc1OS(=O)(=O)c1ccc(N2CCNC2=O)cc1	Active	0%	0.052 µM	100%	0%	Active
0.034 µM	0.051 µM	CCCc1cccc(OS(=O)(=O)c2ccc(N3CCNC3=O)cc2)c1	Active	25%	0.027 µM	73%	2%	Active
0.077 µM	0.11 µM	CCCc1ccc(OS(=O)(=O)c2ccc(N3CCNC3=O)cc2)cc1	Active	18%	0.059 µM	81%	1%	Active
0.044 µM	0.056 µM	CCOc1ccc(OS(=O)(=O)c2ccc(N3CCNC3=O)cc2)cc1	Active	23%	0.039 µM	75%	2%	
0.15 µM	0.42 µM	O=C(NCCCl)Nc1cccc(CCCCCO)c1	Active	11%	0.23 µM	88%	1%	
0.11 µM	0.17 µM	O=C1NCCN1c1ccc(S(=O)(=O)Oc2c(Cl)cc(Cl)cc2Cl)cc1			0.12 µM			
0.18 µM	0.33 µM	Cc1ccc2cccc(OS(=O)(=O)c3ccc(N4CCNC4=O)cc3)c2n1			0.13 µM			
0.34 µM	0.32 µM	O=C1NCCN1c1ccc(S(=O)(=O)Oc2c(F)c(F)c(F)c(F)c2F)cc1			0.22 µM			
> 1 µM	> 1 µM	O=C1NCCCN1c1ccc(S(=O)(=O)Oc2cc(Cl)c(Cl)cc2Cl)cc1			> 1 µM			
> 1 µM	> 1 µM	O=C1NCCN1c1ccc(S(=O)(=O)Oc2ccc([N+](=O)[O-])cc2)cc1			0.57 µM			
